Measured values taken from ChEMBL document CHEMBL5032493, “Synthesis and Evaluation of PPARδ Agonists That Promote Osteogenesis in a Human Mesenchymal Stem Cell Culture and in a Mouse Model of Human Osteoporosis” (J Med Chem, 2021).
Calls of active or inactive are those of the source. The calls are words filed in the database; no cut-off is given here.

Columns and labels:
Mesenchymal stem cells [1] = assay: Induction of osteogenesis differentiation in human Mesenchymal stem cells at 1 uM incubated for 21 days by Alizarin Red S staining-based microscopic analysis; format: functional, cell-based; settings: time 21.0 day
Mesenchymal stem cells [2] = assay: Induction of adipogenesis differentiation in human Mesenchymal stem cells at 1 uM incubated for 21 days by […] staining-based microscopic analysis; format: functional, cell-based; settings: time 21.0 day
Mesenchymal stem cells [3] = assay: Induction of adipogenesis differentiation in human Mesenchymal stem cells at 10 uM incubated for 21 days by […] staining-based microscopic analysis; format: functional, cell-based; settings: time 21.0 day
Mesenchymal stem cells [4] = assay: Induction of osteogenesis differentiation in human Mesenchymal stem cells at 10 uM incubated for 21 days by Alizarin Red S staining-based microscopic analysis; format: functional, cell-based; settings: time 21.0 day
Mesenchymal stem cells [5] = assay: Induction of adipogenesis differentiation in human Mesenchymal stem cells at 20 uM incubated for 21 days by […] staining-based microscopic analysis; format: functional, cell-based; settings: time 21.0 day
Mesenchymal stem cells [6] = assay: Induction of osteogenesis differentiation in human Mesenchymal stem cells at 20 uM incubated for 21 days by Alizarin Red S staining-based microscopic analysis; format: functional, cell-based; settings: time 21.0 day
[7] = target: T1, Peroxisome proliferator-activated receptor alpha (Homo sapiens, UniProt Q07869); assay: Agonist activity at human PPARalpha transfected in COS-7 cells assessed luciferase activity measured after 24 hrs by cell based luciferase transactivation assay; settings: read-out: EC50
T1 sequence (Q07869 whole entry): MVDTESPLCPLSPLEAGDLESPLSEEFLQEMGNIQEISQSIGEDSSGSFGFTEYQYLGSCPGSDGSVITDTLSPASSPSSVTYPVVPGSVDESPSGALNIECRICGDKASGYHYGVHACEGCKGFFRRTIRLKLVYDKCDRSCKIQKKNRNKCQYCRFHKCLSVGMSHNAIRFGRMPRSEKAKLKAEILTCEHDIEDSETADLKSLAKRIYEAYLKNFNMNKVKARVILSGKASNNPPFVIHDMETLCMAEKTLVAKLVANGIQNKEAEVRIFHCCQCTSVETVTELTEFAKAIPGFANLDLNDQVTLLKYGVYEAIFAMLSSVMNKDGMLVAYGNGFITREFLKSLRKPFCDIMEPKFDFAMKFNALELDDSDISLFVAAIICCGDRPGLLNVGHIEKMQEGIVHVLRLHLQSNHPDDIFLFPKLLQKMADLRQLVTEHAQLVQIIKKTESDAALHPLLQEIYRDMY
How it was run: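 Transient transfection of COS-7 cells with human PPARα, PPARγ or PPARδ plus luciferase reporter; constitutive Renilla luciferase also read. Three or more independent experiments in triplicate (N ≥ 9).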

[8] = target: T2, Peroxisome proliferator-activated receptor delta (Homo sapiens, UniProt Q03181); assay: Agonist activity at human PPARdelta transfected in COS-7 cells assessed luciferase activity measured after 24 hrs by cell based luciferase transactivation assay
T2 sequence (Q03181 whole entry): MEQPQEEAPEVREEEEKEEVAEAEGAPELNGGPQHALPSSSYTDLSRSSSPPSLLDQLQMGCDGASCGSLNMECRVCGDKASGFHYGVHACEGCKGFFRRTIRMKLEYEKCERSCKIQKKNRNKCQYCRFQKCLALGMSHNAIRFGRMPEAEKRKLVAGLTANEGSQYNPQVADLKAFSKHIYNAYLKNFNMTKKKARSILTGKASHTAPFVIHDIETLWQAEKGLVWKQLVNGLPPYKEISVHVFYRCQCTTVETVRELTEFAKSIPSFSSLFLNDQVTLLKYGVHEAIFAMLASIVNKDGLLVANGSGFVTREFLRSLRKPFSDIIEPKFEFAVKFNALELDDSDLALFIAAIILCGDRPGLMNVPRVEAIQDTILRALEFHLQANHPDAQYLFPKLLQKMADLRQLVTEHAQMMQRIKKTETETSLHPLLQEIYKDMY

[9] = target: T3, Peroxisome proliferator-activated receptor gamma (Homo sapiens, UniProt P37231); assay: Agonist activity at human PPARgamma transfected in COS-7 cells assessed luciferase activity measured after 24 hrs by cell based luciferase transactivation assay; settings: read-out: EC50
T3 sequence (P37231 whole entry): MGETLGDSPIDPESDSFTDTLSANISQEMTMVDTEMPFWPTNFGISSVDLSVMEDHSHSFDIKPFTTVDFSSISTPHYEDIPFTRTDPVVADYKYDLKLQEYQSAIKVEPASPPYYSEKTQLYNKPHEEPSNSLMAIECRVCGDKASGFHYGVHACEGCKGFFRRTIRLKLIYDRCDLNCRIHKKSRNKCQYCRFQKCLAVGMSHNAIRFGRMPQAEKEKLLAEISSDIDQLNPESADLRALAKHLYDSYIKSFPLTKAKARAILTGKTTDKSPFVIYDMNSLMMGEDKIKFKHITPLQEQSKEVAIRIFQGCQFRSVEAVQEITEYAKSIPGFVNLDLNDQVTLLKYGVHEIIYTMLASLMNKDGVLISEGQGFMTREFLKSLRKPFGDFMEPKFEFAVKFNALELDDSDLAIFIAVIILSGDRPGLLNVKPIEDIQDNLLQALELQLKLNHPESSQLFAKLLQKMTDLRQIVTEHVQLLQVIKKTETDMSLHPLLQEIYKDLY

[10] = target: T4, Peroxisome proliferator-activated receptor alpha (Homo sapiens) (UniProt Q07869); assay: Agonist activity at human PPARalpha transfected in COS-7 cells assessed maximum luciferase activity measured after 24 hrs by cell based luciferase transactivation assay relative to gemfibrozil; settings: filed as agonist
T4 sequence (whole entry): T1 sequence (Q07869 whole entry)
How it was run: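 Transient transfection of COS-7 cells with human PPARα, PPARγ or PPARδ plus luciferase reporter; constitutive Renilla luciferase also read. […] Three or more independent experiments in triplicate (N ≥ 9).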

| EC50 [7] [µM] | EC50 [8] [µM] | EC50 [9] [µM] | Emax [10] [%] | Compound | Activity (Mesenchymal stem cells [1]) | Activity (Mesenchymal stem cells [2]) | Activity (Mesenchymal stem cells [3]) | Activity (Mesenchymal stem cells [4]) | Activity (Mesenchymal stem cells [5]) | Activity (Mesenchymal stem cells [6]) |
| --- | --- | --- | --- | --- | --- | --- | --- | --- | --- | --- |
|  |  |  |  | Cc1nc(-c2ccccc2)sc1CSc1ccc(/C=C/C(=O)O)cc1 | Active | Active | Active | inactive |  |  |
|  |  |  |  | COC(=O)/C=C/c1ccc(OCc2sc(-c3cccc(C(F)(F)F)c3)nc2C)cc1 | inactive | Active |  |  |  |  |
|  |  |  |  | Cc1nc(-c2cccc(C(F)(F)F)c2)sc1CSc1ccc(/C=C/C(=O)O)cc1 | Active | inactive | Active | inactive | Active | inactive |
|  |  |  |  | Cc1nc(-c2ccc(C(F)(F)F)cc2)sc1CN(C)c1ccc(/C=C/C(=O)O)c(C(C)C)c1 | Active | inactive | inactive | Active | inactive | Active |
| 17.7 | 0.535 | 17 | 338 | Cc1nc(-c2ccc(C(F)(F)F)cc2)sc1CSc1ccc(/C=C/C(=O)O)cc1 | Active | inactive | inactive | Active |  |  |
|  |  |  |  | Cc1nc(-c2ccc(C(F)(F)F)c(F)c2)sc1CN(C)c1ccc(/C=C/C(=O)O)cc1 | Active | inactive | inactive | inactive | Active | inactive |
|  |  |  |  | Cc1nc(-c2cccc(C(F)(F)F)c2)sc1CN(C)c1ccc(/C=C/C(=O)O)cc1 | Active | inactive | Active | inactive | Active | inactive |
|  |  |  |  | Cc1nn(-c2ccc(C(F)(F)F)cc2)nc1CNc1ccc(/C=C/C(=O)O)cc1 | Active | Active | Active | Active | Active | Active |
|  |  |  |  | Cc1nc(-c2cccc(C(F)(F)F)c2)sc1COc1ccc(/C=C/C(=O)O)cc1 | Active | Active |  |  |  |  |
|  |  |  |  | Cc1sc(-c2ccc(C(F)(F)F)cc2)nc1CN(C)c1ccc(/C=C/C(=O)O)cc1 | Active | inactive | inactive | Active | inactive | inactive |
| 11.8 |  |  | 110 | Cc1ccc(C)c(OCCCC(C)(C)C(=O)O)c1 [GEMFIBROZIL] |  |  |  |  |  |  |
|  |  |  |  | Cc1nc(-c2ccccc2)sc1CNc1ccc(/C=C/C(=O)O)cc1 | Active | Active | Active | inactive |  |  |
| 6.01 | 1.22 |  | 377 | Cc1nc(-c2ccc(C(F)(F)F)cc2)sc1CNc1ccc(/C=C/C(=O)O)cc1 | Active | inactive | Active | Active | Active | Active |
|  |  |  |  | Cc1nc(-c2ccc(C(F)(F)F)cc2)sc1CN(c1ccc(/C=C/C(=O)O)cc1)C(C)C | Active | inactive | inactive | Active | inactive | Active |
|  |  |  |  | Cc1nc(-c2ccc(C(F)(F)F)c(F)c2)sc1CNc1ccc(/C=C/C(=O)O)cc1 | Active | inactive | Active | inactive | Active | inactive |
|  |  |  |  | COC(=O)/C=C/c1ccc(OCc2sc(-c3ccc(C(F)(F)F)cc3)nc2C)cc1 | inactive | Active |  |  |  |  |
|  |  |  |  | Cc1nc(-c2ccc(C(F)(F)F)c(F)c2)sc1CN(C(=O)OC(C)(C)C)c1ccc(/C=C/C(=O)O)cc1 | Active | inactive | Active | inactive | Active | inactive |
|  |  |  | > 120 | CN(CCOc1ccc(CC2SC(=O)NC2=O)cc1)c1ccccn1 (stereo not given) |  | Active | Active |  |  |  |
|  |  |  |  | Cc1nn(-c2ccc(C(F)(F)F)cc2)nc1CN(C)c1ccc(/C=C/C(=O)O)cc1 | Active | inactive | inactive | Active | inactive | Active |
|  |  |  |  | Cc1nc(-c2ccc(C(F)(F)F)cc2)sc1CN(Cc1sc(-c2ccc(C(F)(F)F)cc2)nc1C)c1ccc(/C=C/C(=O)O)cc1 | Active | inactive | inactive | inactive |  |  |
|  |  |  |  | Cc1nc(-c2cccc(C(F)(F)F)c2)sc1CNc1ccc(/C=C/C(=O)O)cc1 | inactive | Active | Active | inactive | Active | inactive |
|  |  |  |  | Cc1cc(/C=C/C(=O)O)ccc1N(C)Cc1sc(-c2ccc(C(F)(F)F)cc2)nc1C | Active | inactive | inactive | Active | inactive | Active |
|  |  |  |  | CCCN(Cc1sc(-c2ccc(C(F)(F)F)cc2)nc1C)c1ccc(/C=C/C(=O)O)cc1 | Active | inactive | Active | Active | Active | inactive |
|  |  |  |  | CCN(Cc1sc(-c2ccc(C(F)(F)F)cc2)nc1C)c1ccc(/C=C/C(=O)O)cc1 | Active | Active | Active | Active | Active | Active |
|  |  |  |  | Cc1nc(-c2ccccc2)sc1CN(C)c1ccc(/C=C/C(=O)O)cc1 | Active | inactive | Active | inactive | Active | inactive |
|  |  |  |  | CCc1cc(N(C)Cc2sc(-c3ccc(C(F)(F)F)cc3)nc2C)ccc1/C=C/C(=O)O | Active | Active | Active | Active | Active | Active |
|  |  |  |  | Cc1nc(-c2ccccc2)sc1COc1ccc(/C=C/C(=O)O)cc1 | inactive | Active | Active | inactive |  |  |
